ChEMBL document CHEMBL4346701, “Synthesis and biological evaluation of tryptophan-derived rhodanine derivatives as PTP1B inhibitors and anti-bacterial agents” (Eur J Med Chem, 2019)
Values after ≈ are worked out from the molar mass of the structure shown.

Key:
Staphylococcus aureus [1] = experiment: Potency index, ratio of MIC of norfloxacin to MIC of compound for antibacterial activity against Methicillin-resistant Staphylococcus aureus CCARM 3506 assessed as reduction in bacterial cell growth incubated for 24 hrs by ELISA; assay type: functional
Staphylococcus aureus [2] = experiment: Potency index, ratio of MIC of oxacillin to MIC of compound for antibacterial activity against Methicillin-resistant Staphylococcus aureus CCARM 3167 assessed as reduction in bacterial cell growth incubated for 24 hrs by ELISA; assay type: functional
Pseudomonas aeruginosa = experiment: Antibacterial activity against Pseudomonas aeruginosa 2742 assessed as reduction in bacterial cell growth incubated for 24 hrs by ELISA; assay type: functional; conditions: Pseudomonas aeruginosa, 2742, 24 h
Outline: (§1)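 MIC determined by serial dilution in 96-well microtiter plates. Strains used were E. coli 1924 and P. aeruginosa 2742 (Gram-negative), S. mutans 3289 (Gram-positive) and the fungus C. albicans 7535. Gatifloxacin, moxifloxacin, norfloxacin and oxacillin served as antibacterial reference agents, and fluconazole as the antifungal reference.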

Staphylococcus aureus [3] = experiment: Antibacterial activity against Staphylococcus aureus RN4220 assessed as reduction in bacterial cell growth incubated for 24 hrs by ELISA; assay type: functional; conditions: RN4220, 24 h
Outline: (§2)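 MICs determined by serial dilution in 96-well microtiter plates. The strain panel included Gram-positive S. aureus strains and multidrug-resistant clinical isolates. Gatifloxacin, moxifloxacin, norfloxacin and oxacillin served as antibacterial positive controls.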

Staphylococcus aureus [4] = experiment: Potency index, ratio of MIC of oxacillin to MIC of compound for antibacterial activity against Methicillin-resistant Staphylococcus aureus CCARM 3506 assessed as reduction in bacterial cell growth incubated for 24 hrs by ELISA; assay type: functional
Candida albicans = experiment: Antifungal activity against Candida albicans 7535 assessed as reduction in bacterial cell growth incubated for 24 hrs by ELISA; assay type: functional; conditions: Candida albicans, 7535, 24 h; outline: as §1
Staphylococcus aureus [5] = experiment: Antibacterial activity against Methicillin-resistant Staphylococcus aureus CCARM 3167 assessed as reduction in bacterial cell growth incubated for 24 hrs by ELISA; assay type: functional; conditions: CCARM 3167, 24 h; outline: as §2
Staphylococcus aureus [6] = experiment: Antibacterial activity against Quinolone-resistant Staphylococcus aureus CCARM 3505 assessed as reduction in bacterial cell growth incubated for 24 hrs by ELISA; assay type: functional; conditions: CCARM 3505, 24 h; outline: as §2
Staphylococcus aureus [7] = experiment: Antibacterial activity against Methicillin-resistant Staphylococcus aureus CCARM 3506 assessed as reduction in bacterial cell growth incubated for 24 hrs by ELISA; assay type: functional; conditions: CCARM 3506, 24 h; outline: as §2
Staphylococcus aureus [8] = experiment: Antibacterial activity against Quinolone-resistant Staphylococcus aureus CCARM 3519 assessed as reduction in bacterial cell growth incubated for 24 hrs by ELISA; assay type: functional; conditions: CCARM 3519, 24 h; outline: as §2
Staphylococcus aureus [9] = experiment: Potency index, ratio of MIC of norfloxacin to MIC of compound for antibacterial activity against Methicillin-resistant Staphylococcus aureus CCARM 3167 assessed as reduction in bacterial cell growth incubated for 24 hrs by ELISA; assay type: functional
[10] = biological target: T1, Tyrosine-protein phosphatase non-receptor type 1 (Homo sapiens, UniProt P18031); experiment: Inhibition of human recombinant GST-tagged PTP1B expressed in Escherichia coli BL21 (DE3) using pNPP as substrate measured for 2 mins by colorimetric analysis
T1 sequence (P18031 whole entry): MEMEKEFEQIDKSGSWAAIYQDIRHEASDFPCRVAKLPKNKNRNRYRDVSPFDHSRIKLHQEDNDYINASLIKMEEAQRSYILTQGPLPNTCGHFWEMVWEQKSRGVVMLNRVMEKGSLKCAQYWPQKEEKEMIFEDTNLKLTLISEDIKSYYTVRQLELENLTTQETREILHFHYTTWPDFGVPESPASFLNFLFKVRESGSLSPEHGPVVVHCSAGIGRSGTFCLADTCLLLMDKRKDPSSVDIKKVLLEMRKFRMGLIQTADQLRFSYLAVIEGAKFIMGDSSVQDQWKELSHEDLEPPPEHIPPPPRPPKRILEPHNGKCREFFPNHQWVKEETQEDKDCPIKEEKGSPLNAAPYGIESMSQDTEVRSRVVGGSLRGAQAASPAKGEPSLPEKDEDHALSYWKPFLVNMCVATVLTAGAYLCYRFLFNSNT

Escherichia coli [11] = experiment: Antibacterial activity against Escherichia coli 1924 assessed as reduction in bacterial cell growth incubated for 24 hrs by ELISA; assay type: functional; conditions: Escherichia coli, 1924, 24 h; outline: as §1
Streptococcus mutans = experiment: Antibacterial activity against Streptococcus mutans KCTC3289 assessed as reduction in bacterial cell growth incubated for 24 hrs by ELISA; assay type: functional; conditions: KCTC3289, 24 h; outline: as §1
Staphylococcus aureus [12] = experiment: Antibacterial activity against Staphylococcus aureus KCTC503 assessed as reduction in bacterial cell growth incubated for 24 hrs by ELISA; assay type: functional; conditions: KCTC503, 24 h; outline: as §2
Staphylococcus aureus [13] = experiment: Antibacterial activity against Staphylococcus aureus KCTC209 assessed as reduction in bacterial cell growth incubated for 24 hrs by ELISA; assay type: functional; conditions: KCTC209, 24 h; outline: as §2
Staphylococcus aureus [14] = experiment: Potency index, ratio of MIC of gatifloxacin to MIC of compound for antibacterial activity against Staphylococcus aureus KCTC503 assessed as reduction in bacterial cell growth incubated for 24 hrs by ELISA; assay type: functional
Escherichia coli [15] = experiment: Potency index, ratio of MIC of gatifloxacin to MIC of compound for antibacterial activity against Escherichia coli 1924 assessed as reduction in bacterial cell growth incubated for 24 hrs by ELISA; assay type: functional
Escherichia coli [16] = experiment: Potency index, ratio of MIC of moxifloxacin to MIC of compound for antibacterial activity against Escherichia coli 1924 assessed as reduction in bacterial cell growth incubated for 24 hrs by ELISA; assay type: functional

| SMILES | Ratio (Staphylococcus aureus [1]) | Ratio (Staphylococcus aureus [2]) | MIC (Pseudomonas aeruginosa) [µg/mL] | MIC (Staphylococcus aureus [3]) [µg/mL] | Ratio (Staphylococcus aureus [4]) | MIC (Candida albicans) [µg/mL] | MIC (Staphylococcus aureus [5]) [µg/mL] | MIC (Staphylococcus aureus [6]) [µg/mL] | MIC (Staphylococcus aureus [7]) [µg/mL] | MIC (Staphylococcus aureus [8]) [µg/mL] | Ratio (Staphylococcus aureus [9]) | IC50 [10] [nM] | MIC (Escherichia coli [11]) [µg/mL] | MIC (Streptococcus mutans) [µg/mL] | MIC (Staphylococcus aureus [12]) [µg/mL] | MIC (Staphylococcus aureus [13]) [µg/mL] | Ratio (Staphylococcus aureus [14]) | Ratio (Escherichia coli [15]) | Ratio (Escherichia coli [16]) |
| --- | --- | --- | --- | --- | --- | --- | --- | --- | --- | --- | --- | --- | --- | --- | --- | --- | --- | --- | --- |
| O=C(O)C(Cc1c[nH]c2ccccc12)N1C(=O)/C(=C/c2ccc3cc(OCc4ccc(Cl)cc4)ccc3c2)SC1=S (stereo unspecified) | 4 | 64 | > 64 | 2 (≈ 3.34 µM) | 64 | > 64 | 2 (≈ 3.34 µM) | 2 (≈ 3.34 µM) | 2 (≈ 3.34 µM) | 4 (≈ 6.68 µM) | 4 | 720 | 2 (≈ 3.34 µM) | 2 (≈ 3.34 µM) | – | – | – | – | – |
| O=C(O)C(Cc1c[nH]c2ccccc12)N1C(=O)/C(=C/c2cccc(OCc3ccc(Cl)cc3)c2)SC1=S (stereo unspecified) | – | – | > 64 | 2 (≈ 3.64 µM) | – | > 64 | 2 (≈ 3.64 µM) | 2 (≈ 3.64 µM) | 4 (≈ 7.29 µM) | 4 (≈ 7.29 µM) | – | 5760 | 2 (≈ 3.64 µM) | 2 (≈ 3.64 µM) | 2 (≈ 3.64 µM) | 2 (≈ 3.64 µM) | 2 | – | – |
| O=C(O)C(Cc1c[nH]c2ccccc12)N1C(=O)/C(=C/c2ccc(OCc3ccc(Br)cc3)cc2)SC1=S (stereo unspecified) | 4 | 64 | > 64 | 1 (≈ 1.68 µM) | 64 | > 64 | 2 (≈ 3.37 µM) | 2 (≈ 3.37 µM) | 2 (≈ 3.37 µM) | 2 (≈ 3.37 µM) | 4 | 2600 | 1 (≈ 1.68 µM) | 1 (≈ 1.68 µM) | 2 (≈ 3.37 µM) | 4 (≈ 6.74 µM) | 2 | 2 | 2 |
